Consider one compound from ChEMBL document CHEMBL1138474, “Modulation of the transient receptor potential vanilloid channel TRPV4 by 4alpha-phorbol esters: a structure-activity study” (J Med Chem, 2009).

The target of assay [1] is T1, Transient receptor potential cation channel subfamily V member 2 (Homo sapiens) (UniProt Q9Y5S1).
T1 sequence (whole entry): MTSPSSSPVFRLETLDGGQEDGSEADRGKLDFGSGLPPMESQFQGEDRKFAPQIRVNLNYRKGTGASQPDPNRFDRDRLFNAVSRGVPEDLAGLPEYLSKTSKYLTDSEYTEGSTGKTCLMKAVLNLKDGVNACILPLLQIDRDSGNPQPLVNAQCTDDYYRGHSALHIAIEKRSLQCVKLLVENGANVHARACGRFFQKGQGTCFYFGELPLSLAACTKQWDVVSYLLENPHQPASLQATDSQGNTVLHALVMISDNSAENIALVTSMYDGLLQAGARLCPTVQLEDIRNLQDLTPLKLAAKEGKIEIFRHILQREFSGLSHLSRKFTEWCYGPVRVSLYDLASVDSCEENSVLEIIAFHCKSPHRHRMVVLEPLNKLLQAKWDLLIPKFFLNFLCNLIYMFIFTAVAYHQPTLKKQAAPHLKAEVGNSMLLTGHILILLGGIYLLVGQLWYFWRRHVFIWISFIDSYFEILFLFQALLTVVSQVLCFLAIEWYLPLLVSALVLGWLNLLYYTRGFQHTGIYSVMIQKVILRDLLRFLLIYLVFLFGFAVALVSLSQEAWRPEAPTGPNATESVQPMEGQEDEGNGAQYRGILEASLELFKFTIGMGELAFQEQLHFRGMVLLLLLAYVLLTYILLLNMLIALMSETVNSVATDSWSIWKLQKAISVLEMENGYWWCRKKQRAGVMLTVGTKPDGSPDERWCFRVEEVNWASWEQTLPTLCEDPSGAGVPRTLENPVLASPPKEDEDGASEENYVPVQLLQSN
In words: Activation of TRPV2 expressed in HEK293 cells assessed as increase in intracellular calcium concentration. The assay is classed as cell-based. Summed up:
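HEK293 cells grown in DMEM with 10% human serum at 37 °C/10% CO2 and transfected with the TRPV channel. Cells were loaded with 4 µM Fura-2 AM for 30 min at 37 °C and perfused with Krebs buffer (1.5 mM CaCl2, pH 7.4). Read-out is single-cell 340/380 nm fura-2 ratio imaging against nontransfected cells.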

Assay [2] concerns the target Transient receptor potential cation channel subfamily V member 4 (Mus musculus) (UniProt Q9EPK8). In words: Activation of mouse wild type TRPV4 expressed in HEK293 cells assessed as outward-inward rectifying current density at 500 nM at a holding potential of 100 mV by whole cell patch-clamp assay in absence of calcium. In kind it is cell-based. Summed up:
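Whole-cell patch clamp was run on mTRPV4-transfected HEK293 cells using ramps from -100 to +100 mV. CaCl2 was omitted from both solutions. Bath (mM): 150 NaCl, 6 CsCl, 1 MgCl2, 10 glucose, 10 HEPES, pH 7.4. Pipette (mM): 20 CsCl, 100 aspartate, 1 MgCl2, 10 HEPES, 4 Na-ATP, 10 BAPTA, pH 7.4. Agonist was added to the bath. Five cells, >2 transfections.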

The target is the same in assay [3]. In words: Activation of mouse wild type TRPV4 expressed in HEK293 cells assessed as outward-inward rectifying current density at 500 nM at a holding potential of 100 mV by whole cell patch-clamp assay in presence of calcium. The assay is classed as cell-based. Summed up: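 Whole-cell patch clamp was run on mTRPV4-transfected HEK293 cells using ramps from -100 to +100 mV. Bath (mM): 150 NaCl, 6 CsCl, 1 MgCl2, 5 CaCl2, 10 glucose, 10 HEPES, pH 7.4. Pipette (mM): 20 CsCl, 100 aspartate, 1 MgCl2, 10 HEPES, 4 Na-ATP, 10 BAPTA, free Ca2+ buffered to 200 nM, pH 7.4. Agonist was added to the bath. Five cells, >2 transfections.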

For assay [4], the target named is Transient receptor potential cation channel subfamily V member 4 (Mus musculus, UniProt Q9EPK8). The assay is described as follows: Activation of mouse wild type TRPV4 expressed in HEK293 cells assessed as increase in intracellular calcium concentration. The assay is classed as cell-based. Summed up: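 mTRPV4 (wild type or the Y556A, S557A or W586A TM3-4 mutant) in pCAGGS/Ires-GFP was transiently transfected into HEK293 cells and incubated overnight. GFP-positive cells on poly-L-lysine coverslips were loaded with 4 µM Fura-2 AM for 30 min at 37 °C and perfused with Krebs solution (1.5 mM CaCl2, pH 7.4). The 340/380 nm ratio (510 nm emission) gave ∆Fura-2 ratio. EC50 came from a Hill fit, >15 cells, three transfections.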

The target of assay [5] is Transient receptor potential cation channel subfamily V member 4 (Mus musculus) (UniProt Q9EPK8). In words: Agonist activity at mouse wild type TRPV4 expressed in HEK293 cells assessed as increase in intracellular calcium measured by fura-2 fluorescence ratio. The assay is classed as functional, cell-based. Summed up: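 Mouse TRPV4 (pCAGGS/Ires-GFP) transiently transfected into HEK293 cells, incubated overnight, then seeded on poly-L-lysine coverslips. GFP-positive cells loaded with 4 µM Fura-2 AM for 30 min at 37 °C and perfused with Krebs (pH 7.4). ΔFura-2 ratio taken as (Rt−R0)/R0 at the maximal response. EC50 from a Hill fit over >15 cells from three transfections, mean ± SEM.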

The source made the active and inactive calls. The rule behind the calls is not given here.

Chain of Transient receptor potential cation channel subfamily V member 4 (Mus musculus) (Q9EPK8 whole entry, the tested form may be a part): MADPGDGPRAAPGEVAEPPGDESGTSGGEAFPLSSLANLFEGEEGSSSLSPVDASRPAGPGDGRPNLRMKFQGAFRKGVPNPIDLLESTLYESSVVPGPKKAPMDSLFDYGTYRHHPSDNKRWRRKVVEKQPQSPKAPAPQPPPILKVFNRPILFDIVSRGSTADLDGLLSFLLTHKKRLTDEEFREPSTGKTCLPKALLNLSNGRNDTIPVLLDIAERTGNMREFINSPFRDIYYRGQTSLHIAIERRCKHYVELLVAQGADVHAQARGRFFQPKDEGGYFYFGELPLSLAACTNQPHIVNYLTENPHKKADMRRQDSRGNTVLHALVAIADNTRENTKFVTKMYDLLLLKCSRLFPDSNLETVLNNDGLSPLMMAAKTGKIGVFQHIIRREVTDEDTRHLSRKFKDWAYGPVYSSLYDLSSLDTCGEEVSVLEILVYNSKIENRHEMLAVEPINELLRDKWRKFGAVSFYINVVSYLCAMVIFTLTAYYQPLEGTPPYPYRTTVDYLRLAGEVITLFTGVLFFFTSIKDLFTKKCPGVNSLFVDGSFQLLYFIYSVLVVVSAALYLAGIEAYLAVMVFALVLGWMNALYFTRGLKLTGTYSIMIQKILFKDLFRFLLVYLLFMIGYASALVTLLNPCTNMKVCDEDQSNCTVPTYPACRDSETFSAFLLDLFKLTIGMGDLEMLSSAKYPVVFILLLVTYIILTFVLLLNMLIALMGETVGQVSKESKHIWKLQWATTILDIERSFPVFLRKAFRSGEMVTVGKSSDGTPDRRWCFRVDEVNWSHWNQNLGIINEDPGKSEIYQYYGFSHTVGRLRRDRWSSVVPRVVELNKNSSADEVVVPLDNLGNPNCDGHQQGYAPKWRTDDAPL
Chain of Transient receptor potential cation channel subfamily V member 4 (Q9EPK8 whole entry, the tested form may be a part): as above

As for `CCCCCCCCCC(=O)O[C@@H]1[C@@H](C)[C@]2(O)[C@@H]3C4C([C@H]2[C@@H]2C(C)(C)[C@]12OC(=O)CCCCCCCCC)C1(CO)C[C@H]3C(=O)C41C` (stereo not given in full), in assay [1], the outcome was inactive. Moreover, the results for the Activity in assay [2] and in assay [3] were 635 and 505, respectively. The EC50 in assay [4] is 175 nM. Besides, the outcome in assay [5] was Active.
